The source of these data is publication PMC8669716 (ACS Pharmacology & Translational Science, 2021).

One may read the pEC50 as the EC50 on a negative log10 scale, so that one unit is a factor of ten. As a reminder, the pIC50 is the negative decadic logarithm of the IC50, by convention in mol/L. For orientation: inhibition means the percentage by which the read-out fell short of the control.

Data set [1] concerns the target T1, human recombinant LSD1 enzyme (Homo sapiens, UniProt O60341). Description: LSD1 HTRF assay. In kind it is biochemical. (Time-resolved FRET reads energy transfer from a long-lived donor to a nearby acceptor.)
Data set [2] has as its system AML cell line TF-1a. Kind of data set: AML cell viability. In kind it is cell-based. The following applies: for pEC50: TF-1a, read-out: EC50 viability, AML cell lines.
Data set [3] relates to SCLC patients. The note with it: cited from earlier work.
In data set [4] the target is INSM1/LSD1 interaction in NCI-H510A cells (Homo sapiens, UniProt O60341). Kind of data set: INSM1/LSD1 interaction ELISA on NCI-H510A lysates. In kind it is cell-based. The note with it: 24 h, 2000, 200, 20 and 2 nM.
In data set [5] the test system is SCLC cell line NCI-H510A. Kind of data set: SCLC cell viability. The format is cell-based. The following applies: Homo sapiens, 240 h, read-out: EC50 viability NCI-H510A.
Data set [6] has as its target recombinant LSD1 / GFI1B SNAG domain peptide interaction (Homo sapiens, UniProt O60341). Description: GFI1B-peptide/LSD1 interaction assay. The following applies: 2 μM, 200 nM, 20 nM and 2 nM. The format is binding.
For data set [7], the system named is GRP gene expression in NCI-H510A cells. Description: GRP gene expression by qRT-PCR. The format is cell-based. The note with it: 6 days, 2000, 200, 20 and 2 nM. Summed up:
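NCI-H510A SCLC cells (mycoplasma-free) seeded at 0.5 million per 5 mL complete RPMI-1640 (10% FBS, 2 mM l-glutamine). They were treated with test compound at 2000, 200, 20 and 2 nM for 6 days at 37 °C, 5% CO2. Pellets of 0.5 million cells were PBS-washed and stored at −80 °C, then total RNA was extracted for qRT-PCR of GRP; N = 1, n = 3.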

For data set [8], the target named is LSD1 in MV(4;11) cells (Homo sapiens, UniProt O60341). Kind of data set: LSD1 target engagement. In kind it is cell-based. The note with it: 24 h, 2000, 200, 20 and 2 nM.
The subject of data set [9] is RR-AML patients. The following applies: cited from earlier work.
Data set [10] is described as follows: Stability in aqueous buffer. The following applies: aqueous buffer at 37 °C, LCMS, day 6. The format is physicochemical. In a few lines:
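A 20 mM DMSO solution of test compound was diluted with PBS and held at 37 °C. Samples were analysed by LCMS at T = 0, 4 and 6 days, using one of three compound-specific HPLC method conditions.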

The conditions of data set [11]: cited from earlier work.
For data set [12], the target named is LSD1 in NCI-H510A cells (Homo sapiens, UniProt O60341). Kind of data set: LSD1 target engagement. The format is cell-based. The note with it: 24 h, 2000, 200, 20 and 2 nM.
Data set [13] concerns CD11b induction in THP-1 cells. Kind of data set: AML differentiation: CD11b by flow cytometry. In kind it is cell-based. The following applies: THP-1, 0.02 to 2000 nM, 96 h.
For data set [14], the target named is T2, human recombinant LSD2 enzyme (Homo sapiens, UniProt Q8NB78).
T2 sequence (Q8NB78 1-822): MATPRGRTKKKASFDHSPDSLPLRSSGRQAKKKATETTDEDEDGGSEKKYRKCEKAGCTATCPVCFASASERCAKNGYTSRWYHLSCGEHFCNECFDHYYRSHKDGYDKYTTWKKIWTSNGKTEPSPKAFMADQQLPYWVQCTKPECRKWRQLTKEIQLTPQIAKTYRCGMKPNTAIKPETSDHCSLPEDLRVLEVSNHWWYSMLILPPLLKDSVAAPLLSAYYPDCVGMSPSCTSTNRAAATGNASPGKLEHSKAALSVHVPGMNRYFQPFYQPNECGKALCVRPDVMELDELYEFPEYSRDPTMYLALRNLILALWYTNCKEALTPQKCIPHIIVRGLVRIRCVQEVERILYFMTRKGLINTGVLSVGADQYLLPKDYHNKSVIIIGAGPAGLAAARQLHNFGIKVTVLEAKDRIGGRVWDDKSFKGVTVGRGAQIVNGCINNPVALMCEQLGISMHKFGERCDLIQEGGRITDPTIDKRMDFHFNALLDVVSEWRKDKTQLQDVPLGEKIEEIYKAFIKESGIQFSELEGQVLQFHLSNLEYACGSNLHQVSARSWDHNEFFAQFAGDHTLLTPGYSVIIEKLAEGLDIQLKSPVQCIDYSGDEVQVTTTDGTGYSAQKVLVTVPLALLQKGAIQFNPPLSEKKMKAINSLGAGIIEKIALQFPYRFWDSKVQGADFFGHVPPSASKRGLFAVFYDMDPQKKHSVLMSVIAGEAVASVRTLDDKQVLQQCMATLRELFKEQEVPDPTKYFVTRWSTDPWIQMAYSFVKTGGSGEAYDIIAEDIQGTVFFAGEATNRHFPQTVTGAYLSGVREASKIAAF
Description: LSD2 HTRF assay. The format is biochemical. The note with it: read-out: LSD2 inhibition.

For data set [15], the target named is T1, human recombinant LSD1 enzyme. Description: LSD1 peroxidase. In kind it is biochemical.
The target is the same in data set [16]. The note with it: incubation at 10-fold IC50, 100-fold dilution.

The structures appear in SMILES notation. pEC50, pIC50: −log10 of the molar value.

As to `O=C(O)c1ccc(CN2CCC(CN[C@@H]3C[C@H]3c3ccccc3)CC2)cc1` [GSK-2879552], the “fold less active than iadademstat in the LSD1 HTRF assay” value in data set [1] was determined as 491 fold. Moreover, the “fold less active than iadademstat in the (TF-1a) AML viability assays” value in data set [2] came to 849 fold. Besides, in data set [3], the G3/4 encephalopathy is listed as 10%.
In the case of `c1ccc([C@@H]2C[C@H]2NC2CCNCC2)cc1` [OG-668], the “disruption of LSD1/INSM1 PPI” value in data set [4] was “reduction of the LSD1/INSM1 interaction at all four concentrations”. Further, in [5], the pEC50 is 8.93. Besides, in data set [6], the “disruption of LSD1/GFI1B interaction” value was “shows reduction of the LSD1/GFI1B interaction in the 2 μM to 2 nM range”. Further, the “effect on GRP expression” value in [7] is “reduce GRP expression at all concentrations”. In addition, the “LSD1 TE” value in [8] is “high LSD1 TE at all concentrations tested”.
Turning to `CN1CCN(C(=O)[C@H](CCCN[C@@H]2C[C@H]2c2ccc(F)cc2)NC(=O)c2ccc(-n3ccnn3)cc2)CC1` [bomedemstat], the “fold less active than iadademstat in the LSD1 HTRF assay” value in data set [1] is 174 fold. For the same molecule, the “fold less active than iadademstat in the (TF-1a) AML viability assays” value in data set [2] was 345 fold.
Take `N[C@H]1CC[C@H](N[C@@H]2C[C@H]2c2ccccc2)CC1` [iadademstat]: in [5], the pEC50 is 9.80. The safety and tolerability entry in data set [9] was “safe and well-tolerated”. Moreover, the “effect on GRP expression” value in data set [7] is reported as “most potently inhibits the expression of the neuroendocrine biomarker (including at 2 nM)”.
In the case of `C#CCN(C)Cc1ccccc1` [pargyline], the negative-log EC50 (pEC50) in data set [5] and in [2] was < 5.70 each time.
`NNCCc1ccccc1` [phenelzine]: the pEC50 in [5] and in data set [2] was < 5.70 each time. Further, in data set [10], the “T = 6 days purity (parent compound remaining)” value is listed as 4%.
Turning to `COc1ccc(-c2c(-c3ccc(C#N)c(F)c3)nc(N3CCC(N)CC3)n(C)c2=O)cc1F` [pulrodemstat], the half-life result in data set [11] (humans) was “≈ 70 h”. In addition, in data set [11] (monotherapy), the adverse events reported result is “Thrombocytopenia and neutropenia events”. The negative logarithm of the EC50 (pEC50) in [5] is 8.75.
Regarding `C/C(=N\NC(=O)c1cccc(S(=O)(=O)N2CCN(C)CC2)c1)c1cc(Cl)ccc1O` [seclidemstat], the “LSD1 TE” value in [12] is on record as “did not show any significant LSD1 TE at the concentrations tested”. The “disruption of LSD1/INSM1 PPI” value in data set [4] was “totally inactive”. Moreover, the pEC50 in data set [5] was 6.73. In addition, the negative logarithm of the IC50 (pIC50) in data set [1] (LSD1 IC50, HTRF assay) is 5.89; in data set [15], 5.62. Besides, the “disruption of LSD1/GFI1B interaction” value in [6] is “does not disrupt the LSD1/GFI1B interaction”. Further, the “induction of CD11b marker” value in [13] is on record as “does not induce the CD11b marker”. The inhibition at 10 µM in [14] was < 50%. Besides, the “T = 6 days purity (parent compound remaining)” value in [10] is 72%. Also, the “recovery of LSD1 activity upon jump dilution” value in data set [16] came to 62%. The “effect on GRP expression” value in data set [7] is “does not impact GRP expression”.
